Measurements taken from paper PMC12015351 (Scientific Reports, 2025).

What was measured:
[1] = test system: Calu-3 cells; assay: Cell viability assay, xCelligence RTCA-DP, Calu-3; format: cell-based, human
[2] = biological target: 3CL Protease (SARS-CoV-2) (Severe acute respiratory syndrome coronavirus 2, UniProt P0DTD1); assay: biochemical; conditions: read-out: inhibition of in vitro protease activity
[3] = test system: Caco-2 cells; assay: Cell viability assay, xCelligence RTCA-DP, Caco-2; format: cell-based, human; conditions: 50 µM
How it was run: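 Impedance-based real-time cell index monitoring. Seeding in e-plates: 15 × 10³ cells/well for Calu-3, 10 × 10³ for Caco-2. Plates rested 20 min at room temperature, then held at 37 °C, 5% CO2. After 24 h, medium replaced with test compound at 50, 10, 2 or 0.4 µM; 2 replicates per line. Readings every 15 min for 72 h; ~100 h curves compared with control.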

[4] = test system: SARS-CoV-2-induced cytopathic effects in human A549 cells (A549/ACE2); conditions: live virus; cited from earlier work
[5] = test system: SARS-CoV-2-induced cytopathic effects in Vero E6; conditions: live virus; cited from earlier work
[6] = test system: SARS-CoV-2 replicon in Caco-2 cells; format: cell-based; conditions: for activity level in presence of Cnd: Caco-2, specific dose of Cnd (candesartan)
[7] = test system: 3CLpro; conditions: FRET-based enzymatic assay; cited from earlier work
[8] = test system: SARS-CoV-2 replicon in Calu-3 cells; assay: microbe, parasite or virus in culture; format: cell-based; conditions: for activity level in presence of Cnd: Calu-3, specific dose of Cnd (candesartan)
[9] = test system: 3CLpro; conditions: read-out: IC50 on 3CLpro activity; cited from earlier work
[10] = person with VITT after ChAdOx1-S vaccine; cited from earlier work
[11] = test system: SARS-CoV-2 growth in lung cells; conditions: cited from earlier work
[12] = test system: SARS-CoV-2; conditions: mouse models; cited from earlier work

NC(=O)C(c1ccccc1)(c1ccccc1)[C@@H]1CCN(CCc2ccc3c(c2)CCO3)C1 [Drug B25, Darifenacin]
effect on cell proliferation (cell index) ([1]; 25 µM, after a certain period): reduced cell proliferation | effect on cell proliferation (cell index) ([1]; 50 µM): reduced cell proliferation

C[C@@H]1CCO[C@H]2Cn3cc(C(=O)NCc4ccc(F)cc4F)c(=O)c(O)c3C(=O)N12 [Drug B23, Dolutegravir]
inhibition at 50 µM [2]: ≥ 50%

CC(C)C(=O)OCC(=O)[C@@]12O[C@H](C3CCCCC3)O[C@@H]1C[C@H]1[C@@H]3CCC4=CC(=O)C=C[C@]4(C)[C@H]3[C@@H](O)C[C@@]12C [Drug B12, Ciclesonide]
effect on cell proliferation (cell index) [3]: toxic effects | effect on cell proliferation (cell index) ([1]; 50 µM): reduced cell proliferation

CC(C)COCC(CN(Cc1ccccc1)c1ccccc1)N1CCCC1 (stereo not shown) [bepridil]
inhibition of SARS-CoV-2-induced cytopathic effects [4]: significant inhibition | inhibition of SARS-CoV-2-induced cytopathic effects [5]: significant inhibition

CCOc1nc2cccc(C(=O)O)c2n1Cc1ccc(-c2ccccc2-c2nnn[nH]2)cc1 [Cnd, Candesartan]
IC50 range in words, Caco-2 [6]: sub-micromolar range | inhibitory activity on 3CLpro [7]: did not confirm | inhibition at 50 µM [2]: ≥ 50% | IC50 range in words, Calu-3 [8]: sub-micromolar range

O=c1[nH]c2ccccc2n1C1CCN(CCCC(c2ccc(F)cc2)c2ccc(F)cc2)CC1 [Drug B11, Pimozide]
activity level in presence of Cnd [6]: activity at the nanomolar (nM) level | IC50 [9]: 42.5 µM | inhibition of SARS-CoV-2-induced cytopathic effects [4]: significant inhibition | effect on cell proliferation (cell index) ([1]; 50 µM): reduced cell proliferation | inhibition of SARS-CoV-2-induced cytopathic effects [5]: significant inhibition | inhibition at 50 µM [2]: ≥ 50% | activity level in presence of Cnd [8]: activity at the nanomolar (nM) level

CC(=O)OCC(=O)[C@@]12OC3(CCCC3)O[C@@H]1C[C@H]1[C@@H]3CCC4=CC(=O)C=C[C@]4(C)[C@@]3(F)[C@@H](O)C[C@@]12C [Drug B5, Amcinonide]
activity level in presence of Cnd [6]: activity at the nanomolar (nM) level | inhibition at 50 µM [2]: ≥ 50% | IC50 ([8]; Severe acute respiratory syndrome coronavirus 2, Calu-3, read-out: IC50 (µM) in Calu-3 cells): 2 to 5 µM

CC1(C)O[C@@H]2C[C@H]3[C@@H]4C[C@H](F)C5=CC(=O)C=C[C@]5(C)[C@@]4(F)[C@@H](O)C[C@]3(C)[C@]2(C(=O)CO)O1 [Drug B2, Fluocinolone]
inhibition at 50 µM [2]: ≥ 50%

Cc1c(O)cccc1C(=O)N[C@@H](CSc1ccccc1)[C@H](O)CN1C[C@H]2CCCC[C@H]2C[C@H]1C(=O)NC(C)(C)C [Drug B21, Nelfinavir]
inhibition at 50 µM [2]: ≥ 50%

CC1(C)O[C@@H]2C[C@H]3[C@@H]4CCC5=CC(=O)C=C[C@]5(C)[C@H]4[C@@H](O)C[C@]3(C)[C@]2(C(=O)CO)O1 [Drug B7, Desonide]
inhibition at 50 µM [2]: ≥ 50%

CC1=NN(c2ccc(C)c(C)c2)C(=O)/C1=N\Nc1cccc(-c2cccc(C(=O)O)c2)c1O [Elt, Eltrombopag]
activity level in presence of Cnd [6]: activity at the nanomolar (nM) level | effect on cell proliferation (cell index) [3]: toxic effects | platelet levels [10]: normalized | effect on cell proliferation (cell index) ([1]; 50 µM): reduced cell proliferation | inhibition at 50 µM [2]: ≥ 50% | activity level in presence of Cnd [8]: activity at the nanomolar (nM) level

CC(=O)[C@@]1(O)CC[C@H]2[C@@H]3C[C@H](C)C4=CC(=O)C=C[C@]4(C)[C@@]3(F)[C@@H](O)C[C@@]21C [Drug B9, Fluorometholone]
inhibition at 50 µM [2]: ≥ 50%

CC(C)(C)c1cc(C(C)(C)C)c(NC(=O)c2c[nH]c3ccccc3c2=O)cc1O [ivacaftor]
SARS-CoV-2 growth [11]: inhibit SARS-CoV-2 growth | SARS-CoV-2 growth [12]: inhibit SARS-CoV-2 growth

Cc1ccc(NC(=O)C2(c3ccc4c(c3)OC(F)(F)O4)CC2)nc1-c1cccc(C(=O)O)c1 [Drug B22, Lumacaftor]
SARS-CoV-2 growth [11]: inhibit SARS-CoV-2 growth | SARS-CoV-2 growth [12]: inhibit SARS-CoV-2 growth | IC50 range in words, Caco-2 [6]: sub-micromolar range | activity level in presence of Cnd [6]: activity at the nanomolar (nM) level | inhibition at 50 µM [2]: ≥ 50% | IC50 range in words, Calu-3 [8]: sub-micromolar range

COc1ccc2c(O[C@@H]3C[C@H]4C(=O)N[C@]5(C(=O)NS(=O)(=O)C6CC6)C[C@H]5/C=C\CCCCN(C)C(=O)[C@@H]4C3)cc(-c3nc(C(C)C)cs3)nc2c1C [Drug B18, Simeprevir]
effect on cell proliferation (cell index) [3]: toxic effects
